ChEMBL document CHEMBL2396573, “Synthesis and evaluation of 8-amino-[1,2,4]triazolo[4,3-a]pyridin-3(2H)-one derivatives as glycogen synthase kinase-3 (GSK-3) inhibitors” (Bioorg Med Chem Lett, 2013)

Key:
[1] = molecular target: Glycogen synthase kinase-3 (Homo sapiens, UniProt P49840+P49841); experiment: Inhibition of recombinant human GSK3 using YRRAAVPPSPSLSRHSSPHQ(pS)EDEEE as substrate preincubated for 10 mins followed by [33P-gamma]-ATP addition measured after 30 mins by liquid scintillation counting analysis; format: protein assay
How it was run: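 Reaction started with 1 µM ATP […] 33P-γ-ATP, run 30 min at 30 °C, and stopped with 3% phosphoric acid. Product captured on P81 paper and read by scintillation counting. IC50 is the mean of triplicates.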

[2] = Inhibition of GSK3 in rat […] cells assessed as reduction in glucose production after overnight incubation by fluorescence assay; format: cell-based
How it was run: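 Rat hepatoma H4IIE cells grown in DMEM + 10% FBS, 2 mM L-glutamine and penicillin–streptomycin at 37 °C, 5% CO2, and passaged at 75% confluence. Plated at 100,000 cells/well, attached ~3 h, then PBS-washed and held overnight in glucose- and serum-free DMEM with 20 mM lactate and 2 mM pyruvate. Compounds, diluted in this medium, added overnight. Glucose in medium read with Amplex Red/glucose oxidase (30 min, dark; ex 560/em 615 nm); mean of triplicates.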

[3] = molecular target: Glycogen synthase kinase-3 beta (Homo sapiens) (UniProt P49841); experiment: Inhibition of human GSK3beta at 10 uM relative to control
[4] = molecular target: Rho-associated protein kinase 2 (Homo sapiens) (UniProt O75116); experiment: Inhibition of human ROCK-2 at 10 uM relative to control
[5] = molecular target: Mitogen-activated protein kinase 12 (Homo sapiens) (UniProt P53778); experiment: Inhibition of human SAPK3 at 10 uM relative to control
[6] = molecular target: Phosphorylase b kinase gamma catalytic chain, liver/testis isoform (Homo sapiens) (UniProt P15735); experiment: Inhibition of human PhKgamma2 at 10 uM relative to control
[7] = Elimination half life in rat at 3 mg/kg, iv by LC/MS/MS analysis; format: ADME, organism-based; parameters: dose 3 mg/kg, route intravenous; conditions: in vivo, read-out: beta t1/2 (converted)
How it was run: (§1)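 Rat PK, n = 3 animals; iv dose 3 mg/kg, oral dose 5 mg/kg. Plasma levels quantified by LC/MS/MS after dosing. Derived parameters: AUC0–inf, clearance, elimination half-life and oral bioavailability (F).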

[8] = molecular target: Tyrosine-protein kinase Lck (Homo sapiens) (UniProt P06239); experiment: Inhibition of human LCK at 10 uM relative to control
Chain of Tyrosine-protein kinase Lck (Homo sapiens) (P06239 2-509 limits assumed): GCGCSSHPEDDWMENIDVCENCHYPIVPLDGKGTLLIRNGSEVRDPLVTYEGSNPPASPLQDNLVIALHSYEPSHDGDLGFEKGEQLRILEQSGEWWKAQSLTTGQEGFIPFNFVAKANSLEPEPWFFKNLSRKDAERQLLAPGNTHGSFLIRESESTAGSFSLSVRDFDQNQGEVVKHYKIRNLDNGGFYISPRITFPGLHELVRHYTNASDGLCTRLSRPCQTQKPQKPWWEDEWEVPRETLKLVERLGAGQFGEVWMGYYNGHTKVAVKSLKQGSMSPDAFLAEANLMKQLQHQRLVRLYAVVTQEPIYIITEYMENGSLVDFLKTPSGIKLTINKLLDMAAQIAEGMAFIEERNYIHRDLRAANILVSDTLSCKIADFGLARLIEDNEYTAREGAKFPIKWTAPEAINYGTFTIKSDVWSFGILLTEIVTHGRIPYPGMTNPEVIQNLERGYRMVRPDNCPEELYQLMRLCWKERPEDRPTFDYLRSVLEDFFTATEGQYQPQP

[9] = molecular target: Ribosomal protein S6 kinase alpha-5 (Homo sapiens) (UniProt O75582); experiment: Inhibition of human MSK1 at 10 uM relative to control
[10] = Drug uptake in ICR mouse brain at 30 mg/kg, iv measured at 0.25 hrs by LC/MS/MS analysis; format: ADME, organism-based; parameters: dose 30 mg/kg, route intravenous; conditions: read-out: Drug uptake
How it was run: (§2)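 ICR mice, n = 3, given a single iv dose of 30 mg/kg. Plasma (ng/ml) and brain (ng/g) concentrations measured by LC/MS/MS at 0.25 and 0.75 h. Brain/plasma ratio taken from these paired values.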

[11] = Plasma concentration in ICR mouse at 30 mg/kg, iv measured at 0.25 hrs by LC/MS/MS analysis; format: ADME, organism-based; parameters: dose 30 mg/kg, route intravenous; how it was run: as §2
[12] = Oral bioavailability in rat at 5 mg/kg by LC/MS/MS analysis; format: ADME, organism-based; conditions: in vivo; how it was run: as §1
[13] = Ratio of drug level from brain to plasma in ICR mouse at 30 mg/kg, iv measured at 0.25 hrs; format: ADME, organism-based; parameters: dose 30 mg/kg, route intravenous; conditions: read-out: BPR; how it was run: as §2
[14] = molecular target: Ribosomal protein S6 kinase beta-1 (Homo sapiens) (UniProt P23443); experiment: Inhibition of human p70S6K at 10 uM relative to control
Chain of Ribosomal protein S6 kinase beta-1 (Homo sapiens) (P23443 whole entry, looked up): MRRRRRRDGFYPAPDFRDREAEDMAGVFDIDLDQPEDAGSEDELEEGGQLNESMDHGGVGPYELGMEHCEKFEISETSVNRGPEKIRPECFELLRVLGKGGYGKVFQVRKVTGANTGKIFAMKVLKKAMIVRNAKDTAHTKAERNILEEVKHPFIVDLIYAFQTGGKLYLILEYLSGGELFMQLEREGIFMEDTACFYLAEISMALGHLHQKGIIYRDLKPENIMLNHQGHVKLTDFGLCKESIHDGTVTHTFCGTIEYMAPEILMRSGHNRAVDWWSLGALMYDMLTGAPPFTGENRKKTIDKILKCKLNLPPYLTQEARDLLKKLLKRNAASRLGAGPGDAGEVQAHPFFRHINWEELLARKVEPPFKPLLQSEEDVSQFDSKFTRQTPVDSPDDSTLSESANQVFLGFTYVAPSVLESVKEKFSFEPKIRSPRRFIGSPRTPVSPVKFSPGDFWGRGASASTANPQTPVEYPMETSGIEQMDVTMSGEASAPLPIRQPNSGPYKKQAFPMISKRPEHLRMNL

[15] = AUC (0 to infinity) in rat at 3 mg/kg, iv by LC/MS/MS analysis; format: ADME, organism-based; parameters: time infinity, dose 3 mg/kg, route intravenous; conditions: plasma
How it was run: (§3)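 Rat pharmacokinetics with n = 3 per group. Compound given iv at 3 mg/kg or po at 5 mg/kg. Concentrations were measured by LC/MS/MS after administration. AUC0–inf is the area under the concentration–time curve. Clearance, elimination half-life and bioavailability were derived in the same study.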

[16] = molecular target: Glycogen synthase kinase-3 alpha (Homo sapiens) (UniProt P49840); experiment: Inhibition of human GSK3alpha at 10 uM relative to control
[17] = Clearance in rat at 3 mg/kg, iv by LC/MS/MS analysis; format: ADME, organism-based; parameters: dose 3 mg/kg, route intravenous; conditions: in vivo; how it was run: as §1
[18] = molecular target: MAP kinase-activated protein kinase 5 (Homo sapiens) (UniProt Q8IW41); experiment: Inhibition of human PRAK at 10 uM relative to control
[19] = Ratio of drug level from brain to plasma in ICR mouse at 30 mg/kg, iv measured at 0.75 hrs; format: ADME, organism-based; parameters: dose 30 mg/kg, route intravenous; conditions: read-out: BPR; how it was run: as §2
[20] = molecular target: Casein kinase II (Homo sapiens) (UniProt P67870+P68400+P19784); experiment: Inhibition of human CK2 at 10 uM relative to control; format: protein-complex assay
[21] = molecular target: Mitogen-activated protein kinase 14 (Homo sapiens) (UniProt Q16539); experiment: Inhibition of human SAPK2A at 10 uM relative to control
Chain of Mitogen-activated protein kinase 14 (Homo sapiens) (Q16539 whole entry): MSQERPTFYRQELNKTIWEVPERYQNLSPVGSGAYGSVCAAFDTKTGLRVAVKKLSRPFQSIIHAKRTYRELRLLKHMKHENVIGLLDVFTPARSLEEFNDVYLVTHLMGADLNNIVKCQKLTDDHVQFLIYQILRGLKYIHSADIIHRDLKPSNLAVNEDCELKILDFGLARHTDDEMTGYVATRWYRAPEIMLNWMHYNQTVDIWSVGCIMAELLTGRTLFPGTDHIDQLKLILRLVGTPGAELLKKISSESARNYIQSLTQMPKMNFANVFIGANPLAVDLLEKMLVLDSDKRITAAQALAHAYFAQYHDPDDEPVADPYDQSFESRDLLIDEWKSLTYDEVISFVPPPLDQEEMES

[22] = molecular target: Mitogen-activated protein kinase 1 (Homo sapiens) (UniProt P28482); experiment: Inhibition of human MAPK1 at 10 uM relative to control
Chain of Mitogen-activated protein kinase 1 (Homo sapiens) (P28482 whole entry): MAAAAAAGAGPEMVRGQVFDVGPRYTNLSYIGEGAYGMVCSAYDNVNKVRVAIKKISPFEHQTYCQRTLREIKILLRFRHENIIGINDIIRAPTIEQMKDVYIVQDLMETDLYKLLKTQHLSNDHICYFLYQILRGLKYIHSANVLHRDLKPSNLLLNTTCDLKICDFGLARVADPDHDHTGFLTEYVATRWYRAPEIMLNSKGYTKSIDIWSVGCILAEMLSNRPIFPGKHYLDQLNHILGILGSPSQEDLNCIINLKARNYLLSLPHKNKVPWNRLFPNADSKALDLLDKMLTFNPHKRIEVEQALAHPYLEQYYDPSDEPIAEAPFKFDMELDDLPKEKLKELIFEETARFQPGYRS

[23] = molecular target: 3-phosphoinositide-dependent protein kinase 1 (Homo sapiens) (UniProt O15530); experiment: Inhibition of human PDK1 at 10 uM relative to control
Chain of 3-phosphoinositide-dependent protein kinase 1 (Homo sapiens) (O15530 whole entry, looked up): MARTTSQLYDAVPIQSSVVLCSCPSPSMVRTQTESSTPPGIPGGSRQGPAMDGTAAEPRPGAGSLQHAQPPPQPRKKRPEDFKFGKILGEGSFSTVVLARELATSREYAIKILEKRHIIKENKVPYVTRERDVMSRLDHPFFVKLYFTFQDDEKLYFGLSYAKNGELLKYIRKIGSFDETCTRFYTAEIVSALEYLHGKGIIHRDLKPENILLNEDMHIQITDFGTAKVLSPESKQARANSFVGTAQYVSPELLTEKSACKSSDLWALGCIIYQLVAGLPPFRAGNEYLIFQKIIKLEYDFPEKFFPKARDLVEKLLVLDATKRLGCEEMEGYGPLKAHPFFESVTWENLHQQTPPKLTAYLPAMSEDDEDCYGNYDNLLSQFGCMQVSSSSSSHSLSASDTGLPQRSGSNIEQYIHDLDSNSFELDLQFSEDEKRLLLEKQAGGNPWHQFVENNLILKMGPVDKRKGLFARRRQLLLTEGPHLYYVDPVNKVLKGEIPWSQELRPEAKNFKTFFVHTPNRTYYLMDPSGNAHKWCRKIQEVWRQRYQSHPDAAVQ

[24] = molecular target: Ribosomal protein S6 kinase alpha-3 (Homo sapiens) (UniProt P51812); experiment: Inhibition of human RSK2 at 10 uM relative to control
[25] = molecular target: 5'-AMP-activated protein kinase catalytic subunit alpha-1 (Homo sapiens) (UniProt Q13131); experiment: Inhibition of human AMPKalpha1 at 10 uM relative to control
Chain of 5'-AMP-activated protein kinase catalytic subunit alpha-1 (Homo sapiens) (Q13131 whole entry, looked up): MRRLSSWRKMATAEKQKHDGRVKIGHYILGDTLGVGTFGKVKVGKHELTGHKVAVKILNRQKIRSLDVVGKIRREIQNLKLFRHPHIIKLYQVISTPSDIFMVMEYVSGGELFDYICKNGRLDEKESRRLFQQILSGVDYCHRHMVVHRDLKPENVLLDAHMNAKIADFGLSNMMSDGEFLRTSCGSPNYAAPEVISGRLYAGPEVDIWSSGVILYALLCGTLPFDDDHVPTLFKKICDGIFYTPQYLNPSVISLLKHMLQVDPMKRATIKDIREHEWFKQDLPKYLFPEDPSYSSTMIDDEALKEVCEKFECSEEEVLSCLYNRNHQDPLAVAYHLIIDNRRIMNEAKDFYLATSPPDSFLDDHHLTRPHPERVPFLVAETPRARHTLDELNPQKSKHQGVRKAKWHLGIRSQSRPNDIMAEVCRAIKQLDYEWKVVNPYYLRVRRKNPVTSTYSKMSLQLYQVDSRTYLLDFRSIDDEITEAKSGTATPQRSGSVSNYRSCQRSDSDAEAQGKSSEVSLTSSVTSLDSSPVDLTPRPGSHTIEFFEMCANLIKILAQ

[26] = Elimination half life in rat at 5 mg/kg, po by LC/MS/MS analysis; format: ADME, organism-based; parameters: dose 5 mg/kg, route oral; conditions: in vivo, read-out: beta t1/2 (converted); how it was run: as §1
[27] = molecular target: Mitogen-activated protein kinase 11 (Homo sapiens) (UniProt Q15759); experiment: Inhibition of human SAPK2B at 10 uM relative to control
[28] = Plasma concentration in ICR mouse at 30 mg/kg, iv measured at 0.75 hrs by LC/MS/MS analysis; format: ADME, organism-based; parameters: dose 30 mg/kg, route intravenous; how it was run: as §2
[29] = Drug uptake in ICR mouse brain at 30 mg/kg, iv measured at 0.75 hrs by LC/MS/MS analysis; format: ADME, organism-based; parameters: dose 30 mg/kg, route intravenous; conditions: read-out: Drug uptake; how it was run: as §2
[30] = AUC (0 to infinity) in rat at 5 mg/kg, po by LC/MS/MS analysis; format: ADME, organism-based; parameters: time infinity, dose 5 mg/kg, route oral; conditions: plasma; how it was run: as §3
[31] = Solubility of the compound in water; format: physicochemical
[32] = molecular target: Cyclin-dependent kinase 5/CDK5 activator 1 (Homo sapiens) (UniProt Q00535+Q15078); experiment: Inhibition of human CDK5/p25 at 10 uM relative to control; format: protein-complex assay
Homo sapiens = organism: Homo sapiens; experiment: Inhibition of human PKA at 10 uM relative to control
[33] = molecular target: MAP kinase-activated protein kinase 2 (Homo sapiens) (UniProt P49137); experiment: Inhibition of human MAPKAP-K2 at 10 uM relative to control
[34] = molecular target: Serine/threonine-protein kinase Chk1 (Homo sapiens) (UniProt O14757); experiment: Inhibition of human CHK1 at 10 uM relative to control
[35] = molecular target: Protein kinase C alpha type (Homo sapiens) (UniProt P17252); experiment: Inhibition of human PKCalpha at 10 uM relative to control
[36] = molecular target: RAC-alpha serine/threonine-protein kinase (Homo sapiens) (UniProt P31749); experiment: Inhibition of human PKBalpha at 10 uM relative to control
Chain of RAC-alpha serine/threonine-protein kinase (Homo sapiens) (P31749 whole entry): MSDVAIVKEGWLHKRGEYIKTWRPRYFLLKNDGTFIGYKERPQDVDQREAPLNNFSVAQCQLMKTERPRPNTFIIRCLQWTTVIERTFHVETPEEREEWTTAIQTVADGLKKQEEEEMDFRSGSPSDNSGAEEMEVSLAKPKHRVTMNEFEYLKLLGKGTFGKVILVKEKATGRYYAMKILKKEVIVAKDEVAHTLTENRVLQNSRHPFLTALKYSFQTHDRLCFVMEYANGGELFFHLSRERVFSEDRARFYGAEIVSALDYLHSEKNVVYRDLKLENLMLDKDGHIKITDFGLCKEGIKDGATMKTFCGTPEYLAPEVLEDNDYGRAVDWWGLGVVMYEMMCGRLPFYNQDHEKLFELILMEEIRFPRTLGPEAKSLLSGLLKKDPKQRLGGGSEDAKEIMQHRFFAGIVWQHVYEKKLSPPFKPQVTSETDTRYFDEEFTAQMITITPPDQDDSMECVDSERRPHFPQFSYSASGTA

[37] = molecular target: CDK2/Cyclin A2 (Homo sapiens) (UniProt P24941+P20248); experiment: Inhibition of human CDK2/cyclinA at 10 uM relative to control; format: protein-complex assay
[38] = molecular target: Mitogen-activated protein kinase 8 (Homo sapiens) (UniProt P45983); experiment: Inhibition of human JNK1alpha1 at 10 uM relative to control
[39] = molecular target: Mitogen-activated protein kinase 13 (Homo sapiens) (UniProt O15264); experiment: Inhibition of human SAPK4 at 10 uM relative to control
[40] = molecular target: Dual specificity mitogen-activated protein kinase kinase 1 (Homo sapiens) (UniProt Q02750); experiment: Inhibition of human MEK1 at 10 uM relative to control
Chain of Dual specificity mitogen-activated protein kinase kinase 1 (Homo sapiens) (Q02750 whole entry): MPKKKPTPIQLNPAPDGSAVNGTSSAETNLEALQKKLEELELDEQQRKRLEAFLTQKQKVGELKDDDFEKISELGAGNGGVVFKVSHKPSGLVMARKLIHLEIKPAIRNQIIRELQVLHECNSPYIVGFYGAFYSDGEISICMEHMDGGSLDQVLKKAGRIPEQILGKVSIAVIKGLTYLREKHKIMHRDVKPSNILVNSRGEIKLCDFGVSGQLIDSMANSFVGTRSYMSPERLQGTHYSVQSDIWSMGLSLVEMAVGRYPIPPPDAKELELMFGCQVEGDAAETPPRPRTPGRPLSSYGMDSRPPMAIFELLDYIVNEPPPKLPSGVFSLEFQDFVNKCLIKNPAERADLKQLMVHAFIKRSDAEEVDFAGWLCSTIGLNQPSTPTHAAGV

[41] = molecular target: Serine/threonine-protein kinase Sgk1 (Homo sapiens) (UniProt O00141); experiment: Inhibition of human SGK at 10 uM relative to control
Chain of Serine/threonine-protein kinase Sgk1 (Homo sapiens) (O00141 whole entry): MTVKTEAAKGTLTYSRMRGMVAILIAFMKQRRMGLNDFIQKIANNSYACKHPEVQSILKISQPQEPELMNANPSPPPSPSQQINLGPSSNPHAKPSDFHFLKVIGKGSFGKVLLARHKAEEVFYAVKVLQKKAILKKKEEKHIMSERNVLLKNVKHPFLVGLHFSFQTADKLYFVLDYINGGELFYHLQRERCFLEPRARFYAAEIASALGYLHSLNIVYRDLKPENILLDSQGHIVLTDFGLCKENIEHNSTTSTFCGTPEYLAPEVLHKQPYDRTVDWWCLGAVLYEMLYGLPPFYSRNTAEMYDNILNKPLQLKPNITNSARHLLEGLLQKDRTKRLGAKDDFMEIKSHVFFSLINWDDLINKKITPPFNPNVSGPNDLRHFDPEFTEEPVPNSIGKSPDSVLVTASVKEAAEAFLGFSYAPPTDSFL

SMILES: COc1ccc(CCC(=O)Nc2cccn3c(=O)[nH]nc23)cc1
- IC50 [1]: > 50 µM

SMILES: COc1cc(CCCNc2cc(C)cn3c(=O)[nH]nc23)ccn1.Cl
- IC50 [1]: 0.641 µM
- EC50 [2]: 9.11 µM

SMILES: Cc1cc(NCCCc2ccncc2)c2n[nH]c(=O)n2c1.Cl
- IC50 [1]: 0.607 µM
- EC50 [2]: 6.23 µM

SMILES: Cl.O=c1[nH]nc2c(NCCCc3ccncc3)cc(Cl)cn12
- inhibition [3]: 90%
- inhibition [4]: 27%
- inhibition [5]: 5%
- inhibition [6]: 25%
- half-life [7]: 24 min
- inhibition [8]: 19%
- inhibition [9]: 9%
- concentration at 0.25 h [10]: 214 ng/g
- concentration at 0.25 h [11]: 634 ng/mL
- bioavailability [12]: 83%
- Kp at 0.25 h [13]: 0.34
- IC50 [1]: 0.111 µM
- inhibition [14]: 14%
- AUC(0-inf) [15]: 2490 ng·h/mL
- inhibition [16]: 99%
- clearance [17]: 20 mL/min/kg
- inhibition [18]: 14%
- Kp at 0.75 h [19]: 0.1
- inhibition [20]: 5%
- inhibition [21]: -1%
- inhibition [22]: 15%
- inhibition [23]: 10%
- inhibition [24]: 34%
- inhibition [25]: -1%
- half-life [26]: 72 min
- inhibition [27]: 1%
- EC50 [2]: 1.78 µM
- concentration at 0.75 h [28]: 1050 ng/mL
- concentration at 0.75 h [29]: 107 ng/g
- AUC(0-inf) [30]: 3460 ng·h/mL
- solubility [31]: > 10000 µg/mL
- inhibition [32]: 53%
- inhibition (Homo sapiens): 0%
- inhibition [33]: 19%
- inhibition [34]: 21%
- inhibition [35]: 18%
- inhibition [36]: 12%
- inhibition [37]: 54%
- inhibition [38]: 9%
- inhibition [39]: 2%
- inhibition [40]: 9%
- inhibition [41]: 22%

SMILES: COc1ccc(OCCNc2cccn3c(=O)[nH]nc23)cc1
- IC50 [1]: 13 µM

SMILES: Cl.O=c1[nH]nc2c(NCCCc3cccnc3)cc(Cl)cn12
- IC50 [1]: 0.52 µM
- EC50 [2]: 1.68 µM

SMILES: Cc1cc(NCCCn2ccnc2)c2n[nH]c(=O)n2c1.Cl
- IC50 [1]: 1.36 µM
- EC50 [2]: 13.3 µM

SMILES: Cc1cc(NCCCc2cccnc2)c2n[nH]c(=O)n2c1.Cl
- IC50 [1]: 0.354 µM
- EC50 [2]: 5.44 µM

SMILES: Cl.O=c1[nH]nc2c(NCCCc3cccc(OCCN4CCOCC4)c3)cc(Cl)cn12
- IC50 [1]: 0.247 µM
- EC50 [2]: 3.84 µM

SMILES: COc1ccc(OCCn2nc3c(N)cccn3c2=O)cc1
- IC50 [1]: > 50 µM

SMILES: Cc1cc(N(C)CCCc2ccccn2)c2n[nH]c(=O)n2c1.Cl
- IC50 [1]: 50 µM

SMILES: Cc1cc(NCCCc2ccc(N)cc2)c2n[nH]c(=O)n2c1.Cl
- IC50 [1]: 1.01 µM
- EC50 [2]: 18.4 µM
